# Laboratory results reported in PubChem BioAssay.
# Assay: yeast TOR pathway reporter LAP4-GFP change – cell-based, cherry picks, flow cytometry, mother/daughter gates, confirmation (AID 2271);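 note: ratio of sample to DMSO plate mean so 100% equals DMSO level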
# Details: S. cerevisiae LAP4-GFP strain, 3 h, measured here: daughter cell gate response, at 10 µM, stronger effect = higher value, 100 means same as DMSO control
# Outline: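 Test system: GFP-fusion yeast strain. Medium: synthetic complete (SC) yeast growth medium. Timing: 3 h treatment at 30 °C with rotation. Measured by: GFP by flow cytometry. Control set: positive rapamycin (400 ng/mL), negative DMSO.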
row,SMILES,GFP response relative to DMSO [%]
1,N=c1n(CCN2CCCCC2)c2ccccc2n1CC(=O)c1ccc(Cl)c(Cl)c1,100
2,COc1cc(NC(=O)c2ccccc2F)ccc1NC(=O)c1cc2ccccc2o1,97.5
3,CCCC(=O)Nc1ccc(NC(=O)c2cc3ccccc3o2)c(OC)c1,99.1
4,Cc1ccc(NC(=O)CCCSc2nc3ccccc3[nH]2)cc1,98.2
5,COc1ccc2c(c1)C=Cc1ccccc1O2,99.2
6,Cc1ccc(-n2nc(C)c3c(C)c(CCC(=O)O)c(C)nc32)cc1,101
7,Oc1ccc(/C=N/Nc2nc(-c3cccnc3)nc3ccccc23)c(O)c1,84.2
8,CCCOc1ccc(N2C(=O)CC(SCCN)C2=O)cc1 (centres undefined),102
9,CCN(CC)C(=O)c1ccc(-c2cccs2)s1,106
10,O=C(COc1ccccc1[N+](=O)[O-])Nc1ccc(NC(=O)c2cc3ccccc3o2)cc1,92
11,COCCNC(=O)c1ccccc1-c1nc(-c2ccccc2Cl)no1,99.2
12,COc1ccc(N2C(=O)CC(Sc3ncn[nH]3)C2=O)c(OC)c1 (centres undefined),161
13,COc1ccc(N=Nc2ccc(O)c3ncccc23)cc1,189
14,COc1cc(NC(=O)c2ccccc2)ccc1NC(=O)c1cc2ccccc2o1,97.5
15,CS(=O)(=O)N1N=C(c2ccco2)CC1c1ccc(Br)cc1 (centres undefined),104
16,CCN(C(=O)c1ccccc1Cl)c1ccccc1,104
17,Cc1ccc(NC(=S)N/N=C/c2c(C)[nH]c3ccccc23)cc1,93.6
18,CCc1nnc(NC(=O)c2nc(S(=O)(=O)Cc3cccc(C)c3)ncc2Cl)s1,102
19,O=C(NCc1ccc2c(c1)OCO2)c1nc(S(=O)(=O)Cc2ccccc2)ncc1Cl,102
